Shown is part of a subset that was picked to be rich in hits.
CHOP inhibitor – inhibitors of CHOP promoter induction, primary screen, cell-based, unfolded protein response, luciferase reporter; CHO-K1 CHOP-promoter luciferase, tunicamycin-induced, 15-18 h; inhibition, % at 10 µM; 220,000 compounds, 3.8% hits; AID 2732, 2010;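 active = compounds that reduced the stress-induced luciferase reporter signal by more than about 70% of percent inhibition, limit read from the data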;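 note: 0% = tunicamycin plus vehicle and 100% = wells without tunicamycin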
CHOP UPR activ – activators of apoptotic CHOP UPR arm, primary screen, cell-based, CHO-CHOP luciferase reporter, luminescence, uHTS | UPR activation; percent of tunicamycin response over DMSO baseline | activation, % at 10 µM | 330,000 compounds, 0.34% hits | AID 449763, 2010;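 active = at 10 µM dose, activation of 40% or more, normalized to positive control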;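 note: 100% = tunicamycin at 10 µg/mL and 0% = DMSO alone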
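System: CHO-CHOP luciferase reporter cell line; amount: 500 cells/well; buffer or medium: F12 medium containing 10% fetal bovine serum; incubation: 6 h compound exposure at 37 °C after overnight seeding; measured by: luciferase luminescence after 10 min with Steady-Glo reagent; evaluation: % reporter activation, DMSO baseline versus tunicamycin full activation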
UPR XBP1 act – activators of adaptive XBP1 UPR arm, primary screen, cell-based, CHO-XBP1 luciferase reporter, luminescence, uHTS; IRE1-XBP1 UPR activation; percent of tunicamycin response, DMSO as zero; activation, % at 20 µM; 330,000 compounds, 0.33% hits;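 active = versus positive control, 20 µM dose yields 30% or more activation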;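 note: 100% = tunicamycin at 10 µg/mL and 0% = DMSO only wells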
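Test system: CHO-XBP1 luciferase reporter cells | Buffer or medium: Serum-containing F12 medium, 10% FBS | Schedule: 6 h compound exposure at 37 °C, 5% CO2 | Detection: Steady-Glo luciferase glow luminescence, 10 min after reagent addition | Read-out basis: Activation, % of tunicamycin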
Fh CTSL1 inh – Fasciola hepatica cathepsin L1 inhibitors, primary screen, counter-screen for PFM18AAP inhibitor project, biochemical, QFRET, fluorogenic peptide substrate | inhibition, % at 5.96 µM | recombinant F. hepatica cathepsin L1, Z-Leu-Arg-MCA fluorescence | 300,000 compounds, 0.49% hits;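 active = inhibition above the mean of all tested compounds plus 3 SD, set per screening campaign, cut at about 17% in these data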;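 note: 0% = plate median of test compound wells and 100% = 1 µM Z-Phe-Ala-diazomethylketone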
UCH37 DUB inh – inhibitors of human UCH37 deubiquitinase, primary screen, biochemical, Ub-AMC cleavage, fluorescence | inhibition, % (no concentration beside the values) | purified proteasome/UCH37 | Ubiquitin carboxyl-terminal hydrolase isozyme L5 (Homo sapiens), Q9Y5K5 | 330,000 compounds, 0.33% hits;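 active = mean inhibition over replicate wells above about 20%, limit read from the data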;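 note: 0% = compound-free wells with enzyme and 100% = wells lacking proteasome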
Target sequence (Q9Y5K5 whole entry, looked up): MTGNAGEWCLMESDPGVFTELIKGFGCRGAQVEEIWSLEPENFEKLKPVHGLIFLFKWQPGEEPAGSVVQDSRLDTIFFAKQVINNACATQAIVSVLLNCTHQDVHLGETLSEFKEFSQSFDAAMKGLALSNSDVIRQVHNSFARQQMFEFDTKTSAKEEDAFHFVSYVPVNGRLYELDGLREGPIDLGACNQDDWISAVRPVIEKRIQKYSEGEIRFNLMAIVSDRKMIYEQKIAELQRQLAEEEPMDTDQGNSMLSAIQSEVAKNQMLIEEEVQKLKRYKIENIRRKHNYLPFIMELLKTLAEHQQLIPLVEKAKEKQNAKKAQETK
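Assay system: Proteasome-bound UCH37. Buffer or medium: pH 7.4 Tris-HCl (50 mM) with ovalbumin, ATP-MgCl2, DTT. Incubation: 30 min preincubation with enzyme, 25 min cleavage at room temperature. Measured by: fluorescence, ex 355 nm, em 460 nm. Read-out basis: percent inhibition. Control set: wells without proteasome as full block, compound-free enzyme plus substrate as uninhibited.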
Numbers without * were called inactive; x = no result given.

SMILES	CHOP inhibitor	CHOP UPR activ	UPR XBP1 act	Fh CTSL1 inh	UCH37 DUB inh
COC(=O)c1c(C)[nH]c(C(=O)CSc2nnnn2-c2ccccc2)c1C	77*	-1	9	-1	-1
COc1ccc2[nH]c3c(c2c1)CCn1c-3nc2ccccc2c1=O	71*	2	-3	7	-49
Cc1c(C=NO)sc2ccccc12	x	x	x	x	6
CC(C)c1ccc(S(=O)(=O)Nc2ccc(SC(F)F)cc2)cc1	101*	0	0	5	-16
CCOC(=O)C1=C(c2ccccc2)O/C(=C(\C(=O)OC)C(F)(F)F)S1	48	-3	-1	1	2
O=C(c1cc(C(=O)NCCc2ccccc2)c(=O)n(CCc2ccccc2)c1)c1cc(Cl)ccc1O	82*	7	6	5	4
O=C(CNc1ccccc1)NN=Cc1ccc2c(c1)OCCO2	x	x	x	x	4
COc1ccc(-c2[nH]n(-c3ccc([N+](=O)[O-])cc3)c(=O)c2C=NCC2CCCO2)cc1 (stereo unspecified)	-6	-1	-2	6	1
Nc1nnc(SCC(=O)Nc2cc(S(=O)(=O)N3CCOCC3)ccc2N2CCCC2)s1	x	-2	-2	x	5
C#CCn1cc(/C=N/NC(=O)COc2cccc3cccnc23)c2ccccc21	103*	-2	1	-3	x
O=c1[nH]c(/C(Cl)=C/c2c(F)cccc2Cl)nc2cc(Cl)ccc12	79*	2	4	-1	-25
CC(CN1CCOCC1)OC(=O)c1ccc(Br)cc1 (stereo unspecified)	92*	7	11	-5	-2
CC(=O)Nc1cccc(NC(=O)CSc2ncc(C(=O)Nc3ccccc3)c(=O)n2C)c1	x	202*	-5	1	-147
CC1CCN(c2nc3c(c(=O)n(C)c(=O)n3C)n2CCSc2nc3ccccc3s2)CC1	76*	5	4	-3	-4
COc1ccc(C=NNC(=O)c2ccccc2O)cc1Cn1nnc2ccccc21	x	x	x	x	-45
CCOC(=O)C1CCCN(C(=O)C2c3ccccc3Oc3ccccc32)C1 (stereo unspecified)	76*	-1	2	10	-5
CC1=NN(c2nc(-c3ccc(C)cc3)cs2)C(=O)C1N=Nc1ccc(C(N)=O)cc1 (stereo unspecified)	107*	x	x	1	x
CCNS(=O)(=O)c1ccc(NC(=O)Nc2ccc3c(c2)OCO3)cc1	x	1	3	-2	1
Cn1c2ccccc2c2cc(C(=O)NNC(=O)CCl)sc21	12	1	1	94*	-25
Cc1oc2cc(O)ccc2c(=O)c1-c1cnn(-c2ccccc2)c1	12	4	4	1	-37
CCCc1cc(-c2n[nH]c(=S)n2C(C)c2ccccc2)cs1 (stereo unspecified)	96*	0	1	4	3
CCC(=O)Nc1nnc(Sc2ccc(N(C)C)cc2)s1	4	-3	-1	-3	0
O=C(NN=Cc1ccco1)c1cccc(N2Cc3ccccc3C2)c1	x	x	x	x	3
O=S(=O)(c1ccc(S(=O)(=O)N2CCN(C/C=C/c3ccccc3)CC2)cc1)N1CCCC1	87*	-3	-2	-3	-1
COc1cc2c(cc1NC(=S)NC(=O)c1c(OC)cccc1OC)oc1ccccc12	-16	0	-2	4	9
SMILES	CHOP inhibitor	CHOP UPR activ	UPR XBP1 act	Fh CTSL1 inh	UCH37 DUB inh
CCCCC(=O)Nc1ccc(C(N)=O)cc1	7	-1	-1	4	0
O=C(NN=Cc1ccccc1C(=O)O)c1cccc(S(=O)(=O)Nc2cc(Cl)ccc2Cl)c1	x	x	x	x	0
CC(=NNc1ccc(F)cc1)c1ccncc1	x	x	x	x	-1
Cc1cc(C)c(NC(=O)c2ccccc2CCc2ccccc2)c(C)c1	-4	-2	-5	17*	3
Cc1ccc(-c2ccc(C=Nn3cnnc3)o2)c(Br)c1	x	x	x	x	-11
CC(C)(Oc1ccc(Cl)cc1)C(=O)NN=Cc1cn[nH]c1-c1ccccc1	x	x	x	x	-1
O=C(CSc1ccc(Cl)cc1)Nc1cc(-c2nc3ncccc3o2)ccc1Cl	69	3	0	2	1
Cc1ccc(COc2cccc(C=NNC(=O)c3nnn(-c4nonc4N)c3C)c2)cc1	x	x	x	x	-7
Cc1c(C=NNC(=O)C2(C)CC2(Cl)Cl)cnn1C (stereo unspecified)	x	x	x	x	2
O=C(Nc1ncc(Cc2ccc(SC(F)F)cc2)s1)c1ccc(OC(F)F)cc1	72*	3	14	-3	-6
CCOC(=O)c1cnc(-n2nc(C)cc2C)nc1NNc1cc(-c2ccccc2)nc(C)n1	74*	14	-3	-2	3
COc1cc(/C=C(\C#N)c2nc3ccccc3[nH]2)cc(Br)c1OCc1ccccc1	46	10	8	6	-120
O=C(Nc1ccc(N2CCN(C(=O)c3ccc(Cl)cc3)CC2)cc1)c1cc2ccccc2o1	-4	5	-1	6	-2
COc1cccc(/C=N/NC(=O)CCn2c3ccccc3c3ccccc32)c1	89*	-3	-1	1	x
O=C(N/N=C/c1c(O)ccc2ccccc12)c1ccc[n+](CCO)c1	15	-2	-1	20*	x
CC1(CC(=O)N/N=C/c2cc3c(cc2Br)OCO3)OCCO1	7	1	1	17*	x
CC(Oc1ccc(Cl)cc1Cl)C(=O)OCn1nnc2ccccc2c1=O (stereo unspecified)	38	1	-2	-7	3
CCOC(=O)c1cnc(-n2nc(C)cc2C)nc1NCCO	-6	-2	0	3	-11
NC(=S)N/N=C/c1cccc(/C=N/NC(N)=S)c1	2	0	-1	18*	x
CCOC(=O)/C(=C/c1ccc(OC(=O)c2ccncc2)cc1)C(C)=O	-37	0	1	2	4
CC(=O)N1CCc2cc(Br)cc(S(=O)(=O)CCC(=O)N3CCN(c4ccccn4)CC3)c21	15	-3	-3	21*	2
CS(=O)(=O)N1CCN(c2ccc(NC(=O)c3ccc(-c4ccc(Cl)cc4)o3)cc2)CC1	75*	2	0	2	-7
CCOC(=O)c1ccccc1NC(=O)c1cncc(Br)c1	73*	x	x	x	-1
COc1ccc(-c2cc(C3CCN(CC(O)C(F)(F)F)CC3)[nH]n2)cc1 (stereo unspecified)	x	2	-1	-3	4
S=c1[nH]nc(COc2ccccc2)n1N=Cc1ccco1	x	x	x	x	2
O=S(=O)(c1cc(Cl)cc(Cl)c1)N1CCCC1c1nc2ccccc2s1 (stereo unspecified)	70*	0	1	0	-1
CC(C)(C)NC(=O)NC(=O)COC(=O)C1=COCCO1	81*	0	0	-12	1
CCN(CC)c1ccc(C=NNc2nc3ccccc3[nH]2)cc1	x	x	x	x	-34
